ChEMBL document CHEMBL1137333, “Synthesis, radiosynthesis, and biological evaluation of carbon-11 labeled 2beta-carbomethoxy-3beta-(3'-((Z)-2-haloethenyl)phenyl)nortropanes: candidate radioligands for in vivo imaging of the serotonin transporter with positron emission tomography” (J Med Chem, 2006)

Legend:
Cynomolgus monkey [1] = assay: Uptake in anesthetized cynomolgus monkey caudate after 27.5 mins; assay type: ADME, organism-based, Caudate nucleus; settings: in vivo
In short: (§1)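 Baseline microPET (Concorde P4) regional brain time-activity curves in anesthetized cynomolgus monkey following injection of the [11C]-labelled tracer, with radioactivity followed over the scan.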

Cynomolgus monkey [2] = assay: Ratio of uptake in medulla to cerebellum of anesthetized cynomolgus monkey after 65 mins; assay type: ADME, organism-based; settings: in vivo
In short: (§2)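 Baseline microPET (Concorde P4) in anesthetized cynomolgus monkey after injection of the [11C]-labelled tracer. Regional time-activity curves were taken, and each region's uptake was divided by cerebellum uptake (low-SERT reference) at 65, 85 and 105 min postinjection.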

Cynomolgus monkey [3] = assay: Uptake in anesthetized cynomolgus monkey cerebellum after 2.5 mins; assay type: ADME, organism-based, Macaca mulatta; settings: rhesus monkey, in vivo; in short: as §1
Cynomolgus monkey [4] = assay: Uptake in anesthetized cynomolgus monkey putamen after 27.5 mins; assay type: ADME, organism-based; settings: in vivo
In short: (§3)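 Baseline microPET (Concorde P4) scan in anesthetized cynomolgus monkeys after injection of the carbon-11 labeled tracer, with no chase drug. Regional brain time-activity curves were followed over the scan. Tracer radiochemical purity and specific activity were determined by analytical HPLC at the time of injection.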

Cynomolgus monkey [5] = assay: Uptake in anesthetized cynomolgus monkey putamen after 115.0 mins; assay type: ADME, organism-based; settings: in vivo; in short: as §3
Cynomolgus monkey [6] = assay: Ratio of uptake in caudate to cerebellum of anesthetized cynomolgus monkey after 65 mins; assay type: ADME, organism-based; settings: in vivo; in short: as §2
Cynomolgus monkey [7] = assay: Uptake in anesthetized cynomolgus monkey pons after 45.0 mins; assay type: ADME, organism-based; settings: in vivo, 0.75 h; in short: as §3
Cynomolgus monkey [8] = assay: Ratio of uptake in midbrain to cerebellum of anesthetized cynomolgus monkey after 85 mins; assay type: ADME, organism-based; settings: in vivo; in short: as §2
Cynomolgus monkey [9] = assay: Uptake in anesthetized cynomolgus monkey putamen after 65.0 mins; assay type: ADME, organism-based; settings: in vivo; in short: as §3
Cynomolgus monkey [10] = assay: Uptake in anesthetized cynomolgus monkey caudate after 45.0 mins; assay type: ADME, organism-based, Caudate nucleus; settings: in vivo, 0.75 h; in short: as §1
Cynomolgus monkey [11] = assay: Ratio of uptake in thalamus to cerebellum of anesthetized cynomolgus monkey after 85 mins; assay type: ADME, organism-based; settings: in vivo; in short: as §2
Cynomolgus monkey [12] = assay: Ratio of uptake in putamen to cerebellum of anesthetized cynomolgus monkey after 65 mins; assay type: ADME, organism-based; settings: in vivo; in short: as §2
Cynomolgus monkey [13] = assay: Uptake in anesthetized cynomolgus monkey medulla after 115.0 mins; assay type: ADME, organism-based, Medulla of organ; settings: in vivo
In short: (§4)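 Baseline microPET scan (P4 scanner) of anesthetized cynomolgus monkeys after injection of the carbon-11 labelled nortropane tracer. Two baseline studies were run per tracer. Radioactivity was followed over time in regional brain time-activity curves.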

Cynomolgus monkey [14] = assay: Uptake in anesthetized cynomolgus monkey frontal after 9.5 mins; assay type: ADME, organism-based, Frontal cortex; settings: in vivo; in short: as §4
Cynomolgus monkey [15] = assay: Uptake in anesthetized cynomolgus monkey thalamus after 105.0 mins; assay type: ADME, organism-based; settings: in vivo, 1.75 h; in short: as §3
Cynomolgus monkey [16] = assay: Uptake in anesthetized cynomolgus monkey occipital after 2.5 mins; assay type: ADME, organism-based, Macaca mulatta, Occipital cortex; settings: rhesus monkey, in vivo; in short: as §4
Cynomolgus monkey [17] = assay: Uptake in anesthetized cynomolgus monkey medulla after 15.5 mins; assay type: ADME, organism-based, Medulla of organ; settings: in vivo; in short: as §4
Cynomolgus monkey [18] = assay: Uptake in anesthetized cynomolgus monkey cerebellum after 1.5 mins; assay type: ADME, organism-based; settings: in vivo, 0.025 h; in short: as §1
Cynomolgus monkey [19] = assay: Ratio of uptake in frontal to cerebellum of anesthetized cynomolgus monkey after 85 mins; assay type: ADME, organism-based; settings: in vivo; in short: as §2
Cynomolgus monkey [20] = assay: Ratio of uptake in medulla to cerebellum of anesthetized cynomolgus monkey after 105 mins; assay type: ADME, organism-based; settings: in vivo, 1.75 h; in short: as §2
Cynomolgus monkey [21] = assay: Uptake in anesthetized cynomolgus monkey midbrain after 95.0 mins; assay type: ADME, organism-based; settings: in vivo; in short: as §4
Cynomolgus monkey [22] = assay: Ratio of uptake in midbrain to cerebellum of anesthetized cynomolgus monkey after 105 mins; assay type: ADME, organism-based; settings: in vivo, 1.75 h; in short: as §2
Cynomolgus monkey [23] = assay: Uptake in anesthetized cynomolgus monkey pons after 9.5 mins; assay type: ADME, organism-based; settings: in vivo
In short: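 Carbon-11 labelled tracer injected into anesthetized cynomolgus monkeys under baseline conditions. Regional brain radioactivity was followed by microPET (Concorde microPET P4) and expressed as time-activity curves for the brain regions. Two baseline studies were run per tracer. Tracer radiochemical purity and specific activity were determined by analytical HPLC at the time of injection.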

Cynomolgus monkey [24] = assay: Uptake in anesthetized cynomolgus monkey caudate after 35.0 mins; assay type: ADME, organism-based, Caudate nucleus; settings: in vivo; in short: as §1
Cynomolgus monkey [25] = assay: Ratio of uptake in putamen to cerebellum of anesthetized cynomolgus monkey after 105 mins; assay type: ADME, organism-based; settings: in vivo, 1.75 h; in short: as §2
Cynomolgus monkey [26] = assay: Uptake in anesthetized cynomolgus monkey midbrain after 0.5 mins; assay type: ADME, organism-based; settings: in vivo; in short: as §4
Cynomolgus monkey [27] = assay: Uptake in anesthetized cynomolgus monkey pons after 55.0 mins; assay type: ADME, organism-based; settings: in vivo; in short: as §3
Cynomolgus monkey [28] = assay: Uptake in anesthetized cynomolgus monkey midbrain after 115.0 mins; assay type: ADME, organism-based; settings: in vivo; in short: as §4
Cynomolgus monkey [29] = assay: Uptake in anesthetized cynomolgus monkey cerebellum after 45.0 mins; assay type: ADME, organism-based; settings: in vivo, 0.75 h; in short: as §1
Cynomolgus monkey [30] = assay: Uptake in anesthetized cynomolgus monkey pons after 3.5 mins; assay type: ADME, organism-based; settings: in vivo; in short: as §3
Cynomolgus monkey [31] = assay: Ratio of uptake in midbrain to cerebellum of anesthetized cynomolgus monkey after 65 mins; assay type: ADME, organism-based; settings: in vivo; in short: as §2
Cynomolgus monkey [32] = assay: Uptake in anesthetized cynomolgus monkey cerebellum after 0.5 mins; assay type: ADME, organism-based; settings: in vivo; in short: as §1
Cynomolgus monkey [33] = assay: Ratio of uptake in caudate to cerebellum of anesthetized cynomolgus monkey after 105 mins; assay type: ADME, organism-based; settings: in vivo, 1.75 h; in short: as §2
Cynomolgus monkey [34] = assay: Uptake in anesthetized cynomolgus monkey putamen after 1.5 mins; assay type: ADME, organism-based; settings: in vivo, 0.025 h; in short: as §3
Cynomolgus monkey [35] = assay: Uptake in anesthetized cynomolgus monkey putamen after 85.0 mins; assay type: ADME, organism-based; settings: in vivo; in short: as §3
Cynomolgus monkey [36] = assay: Uptake in anesthetized cynomolgus monkey cerebellum after 3.5 mins; assay type: ADME, organism-based; settings: in vivo; in short: as §1
Cynomolgus monkey [37] = assay: Uptake in anesthetized cynomolgus monkey occipital after 55.0 mins; assay type: ADME, organism-based, Occipital cortex; settings: in vivo; in short: as §4
Cynomolgus monkey [38] = assay: Ratio of uptake in pons to cerebellum of anesthetized cynomolgus monkey after 65 mins; assay type: ADME, organism-based; settings: in vivo; in short: as §2
Cynomolgus monkey [39] = assay: Uptake in anesthetized cynomolgus monkey frontal after 4.5 mins; assay type: ADME, organism-based, Frontal cortex; settings: in vivo, 0.075 h; in short: as §4
Cynomolgus monkey [40] = assay: Uptake in anesthetized cynomolgus monkey putamen after 3.5 mins; assay type: ADME, organism-based; settings: in vivo; in short: as §3
Cynomolgus monkey [41] = assay: Uptake in anesthetized cynomolgus monkey midbrain after 15.5 mins; assay type: ADME, organism-based; settings: in vivo; in short: as §4
Cynomolgus monkey [42] = assay: Uptake in anesthetized cynomolgus monkey cerebellum after 15.5 mins; assay type: ADME, organism-based, Macaca mulatta; settings: rhesus monkey, in vivo; in short: as §1
Cynomolgus monkey [43] = assay: Uptake in anesthetized cynomolgus monkey medulla after 27.5 mins; assay type: ADME, organism-based, Medulla of organ; settings: in vivo; in short: as §4
Cynomolgus monkey [44] = assay: Uptake in anesthetized cynomolgus monkey pons after 18.5 mins; assay type: ADME, organism-based; settings: in vivo; in short: as §3
Cynomolgus monkey [45] = assay: Uptake in anesthetized cynomolgus monkey medulla after 105.0 mins; assay type: ADME, organism-based, Medulla of organ; settings: in vivo, 1.75 h; in short: as §4
Cynomolgus monkey [46] = assay: Uptake in anesthetized cynomolgus monkey frontal after 15.5 mins; assay type: ADME, organism-based, Frontal cortex; settings: in vivo; in short: as §4
Cynomolgus monkey [47] = assay: Uptake in anesthetized cynomolgus monkey occipital after 22.5 mins; assay type: ADME, organism-based, Occipital cortex; settings: in vivo, 0.375 h; in short: as §4
Cynomolgus monkey [48] = assay: Uptake in anesthetized cynomolgus monkey frontal after 3.5 mins; assay type: ADME, organism-based, Frontal cortex; settings: in vivo; in short: as §4
Cynomolgus monkey [49] = assay: Uptake in anesthetized cynomolgus monkey cerebellum after 35.0 mins; assay type: ADME, organism-based, Macaca mulatta; settings: rhesus monkey, in vivo; in short: as §1
Cynomolgus monkey [50] = assay: Uptake in anesthetized cynomolgus monkey pons after 0.5 mins; assay type: ADME, organism-based; settings: in vivo; in short: as §4
Cynomolgus monkey [51] = assay: Uptake in anesthetized cynomolgus monkey thalamus after 85.0 mins; assay type: ADME, organism-based; settings: in vivo; in short: as §3
Cynomolgus monkey [52] = assay: Ratio of uptake in putamen to cerebellum of anesthetized cynomolgus monkey after 85 mins; assay type: ADME, organism-based; settings: in vivo; in short: as §2
Cynomolgus monkey [53] = assay: Uptake in anesthetized cynomolgus monkey pons after 75.0 mins; assay type: ADME, organism-based; settings: in vivo, 1.25 h; in short: as §3
Cynomolgus monkey [54] = assay: Uptake in anesthetized cynomolgus monkey medulla after 45.0 mins; assay type: ADME, organism-based, Medulla of organ; settings: in vivo, 0.75 h; in short: as §4

[11CH3]OC(=O)[C@@H]1C2CCC(C[C@@H]1c1cccc(/C=C/I)c1)N2 (some centres undefined)
Drug uptake (Cynomolgus monkey [1]): 5.41 | Ratio (Cynomolgus monkey [2]): 1.6 | Drug uptake (Cynomolgus monkey [3]): 1.2 | Drug uptake (Cynomolgus monkey [4]): 6.94 | Drug uptake (Cynomolgus monkey [5]): 6.28 | Ratio (Cynomolgus monkey [6]): 1.3 | Drug uptake (Cynomolgus monkey [7]): 6.02 | Ratio (Cynomolgus monkey [8]): 2 | Drug uptake (Cynomolgus monkey [9]): 7.06 | Drug uptake (Cynomolgus monkey [10]): 5.77 | Ratio (Cynomolgus monkey [11]): 1.8 | Ratio (Cynomolgus monkey [12]): 1.6 | Drug uptake (Cynomolgus monkey [13]): 6.11 | Drug uptake (Cynomolgus monkey [14]): 3.33 | Drug uptake (Cynomolgus monkey [15]): 6.3 | Drug uptake (Cynomolgus monkey [16]): 0.85 | Drug uptake (Cynomolgus monkey [17]): 6.72 | Drug uptake (Cynomolgus monkey [18]): 0.38 | Ratio (Cynomolgus monkey [19]): 1.1 | Ratio (Cynomolgus monkey [20]): 2.1 | Drug uptake (Cynomolgus monkey [21]): 7.11 | Ratio (Cynomolgus monkey [22]): 2.4 | Drug uptake (Cynomolgus monkey [23]): 4.69 | Drug uptake (Cynomolgus monkey [24]): 5.74 | Ratio (Cynomolgus monkey [25]): 2.1 | Drug uptake (Cynomolgus monkey [26]): 0.01 | Drug uptake (Cynomolgus monkey [27]): 6.13 | Drug uptake (Cynomolgus monkey [28]): 7.23 | Drug uptake (Cynomolgus monkey [29]): 5.11 | Drug uptake (Cynomolgus monkey [30]): 1.79 | Ratio (Cynomolgus monkey [31]): 1.7 | Drug uptake (Cynomolgus monkey [32]): 0.01 | Ratio (Cynomolgus monkey [33]): 1.7 | Drug uptake (Cynomolgus monkey [34]): 0.35 | Drug uptake (Cynomolgus monkey [35]): 6.58 | Drug uptake (Cynomolgus monkey [36]): 2.19 | Drug uptake (Cynomolgus monkey [37]): 4.58 | Ratio (Cynomolgus monkey [38]): 1.4 | Drug uptake (Cynomolgus monkey [39]): 1.91 | Drug uptake (Cynomolgus monkey [40]): 2.12 | Drug uptake (Cynomolgus monkey [41]): 6.42 | Drug uptake (Cynomolgus monkey [42]): 5.73 | Drug uptake (Cynomolgus monkey [43]): 7.04 | Drug uptake (Cynomolgus monkey [44]): 5.52 | Drug uptake (Cynomolgus monkey [45]): 6.25 | Drug uptake (Cynomolgus monkey [46]): 3.69 | Drug uptake (Cynomolgus monkey [47]): 5.01 | Drug uptake (Cynomolgus monkey [48]): 1.21 | Drug uptake (Cynomolgus monkey [49]): 5.42 | Drug uptake (Cynomolgus monkey [50]): 0.01 | Drug uptake (Cynomolgus monkey [51]): 6.65 | Ratio (Cynomolgus monkey [52]): 1.8 | Drug uptake (Cynomolgus monkey [53]): 5.92 | Drug uptake (Cynomolgus monkey [54]): 7.21
